≈ marks a conversion by molar mass, not a printed value.
Columns and labels:
P. falciparum (W2) = assay: in vitro antimalarial activity, plasmodial LDH; format: cell-based, Plasmodium falciparum; settings: CQ-resistant W2 strain, 72 h
Method in brief: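 P. falciparum-infected erythrocytes (2% parasitemia, 2% hematocrit) in RPMI 1640 with 10% human serum and 60 μg/mL amikacin. Exposed to test compound dilutions for 72 h at 37 °C under 90% N2/5% O2/5% CO2. LDH measured with Malstat reagent (30 min, room temperature), then NBT/PES for 1 h in the dark, stopped with 5% acetic acid, read at 650 nm. IC50 from dose-response curves.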

MRSA (ATCC33591) = assay: in vitro antibacterial activity; format: cell-based, methicillin-resistant Staphylococcus aureus; settings: methicillin-resistant S. aureus; highest test concentration 20 μg/mL
Method in brief: (§1)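 Test compound serially diluted in 20% DMSO/saline and plated in duplicate, up to 20 μg/mL. Inoculum in cation-adjusted Mueller–Hinton broth, pH 7.3, set by OD630 to 5 × 10^5 CFU/mL. Incubated 16–20 h at 35 °C; 530 nm read before and after. IC50 is 50% growth inhibition; MIC is no detectable growth. MBC from clear wells subcultured on agar. Ciprofloxacin control.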

[1] = tested on: SK-MEL, KB, BT-549, SK-OV-3, VERO and LLC-PK1 cells; assay: cytotoxicity, neutral red uptake assay; format: cell-based, mammalian; settings: highest test concentration 4760 ng/mL
Method in brief: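 Cells seeded at 25 000/well and allowed 24 h to reach confluence. Test compound was then added and incubated 48 h. Viable cells were counted by a modified neutral red uptake method. The panel was four human cancer lines and two noncancerous mammalian kidney lines. Doxorubicin served as positive control and DMSO as negative control.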

C. neoformans ATCC90113 = assay: in vitro antifungal activity; format: cell-based, Cryptococcus neoformans
Method in brief: (§2)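 Modified NCCLS broth method in Sabouraud dextrose. Inoculum set by OD630 to 1.5 × 10^3 CFU/mL. Test compound serially diluted in 20% DMSO/saline, duplicate wells, up to 20 μg/mL. Incubated 70–74 h at 35 °C; 530 nm read before and after. IC50 is 50% growth inhibition; MIC is no detectable growth. MFC from clear wells subcultured on agar. Amphotericin B control.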

C. glabrata ATCC90030 = assay: in vitro antifungal activity; format: cell-based, Candida glabrata
Method in brief: as §2

C. krusei ATCC6258 = assay: in vitro antifungal activity; format: cell-based, Candida krusei
Method in brief: as §2

A. fumigatus ATCC 90906 = assay: in vitro antifungal activity; format: cell-based, Aspergillus fumigatus
Method in brief: as §2

P. falciparum (D6) = assay: in vitro antimalarial activity, plasmodial LDH; format: cell-based, Plasmodium falciparum; settings: CQ-sensitive D6 strain, 72 h
C. albicans ATCC90028 = assay: in vitro antifungal activity; format: cell-based, Candida albicans
Method in brief: as §2

SA (ATCC29213) = assay: in vitro antibacterial activity; format: cell-based; settings: Staphylococcus aureus; highest test concentration 20 μg/mL
Method in brief: as §1

[2] = tested on: M. intracellulare (ATCC23068); assay: in vitro antibacterial activity, modified alamarBlue procedure; format: cell-based, Mycobacterium intracellulare; settings: highest test concentration 20 μg/mL
Method in brief: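 Modified alamarBlue microplate method. Test compound serially diluted in 20% DMSO/saline, duplicate wells, up to 20 μg/mL. Inoculum 2.0 × 10^6 CFU/mL in Middlebrook 7H9 with OADC, pH 7.3, containing 5% alamarBlue. Incubated 70–74 h at 37 °C, 10% CO2; fluorescence 544ex/590em read before and after. MIC: no blue-to-pink change. MBC by subculturing blue wells on agar. Ciprofloxacin control.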

[3] = tested on: L. donovani promastigotes; assay: in vitro antileishmanial activity, alamarBlue assay; format: cell-based, Leishmania donovani; settings: promastigotes, 48 h

SMILES | P. falciparum (W2) IC50 (P. falciparum (W2)) | IC50 (concentration that affords 50% growth inhibition), MRSA (MRSA (ATCC33591)) | MBC (minimum bactericidal concentration), MRSA (MRSA (ATCC33591)) | MIC, MRSA (MRSA (ATCC33591)) | cytotoxicity CTX [1] | C. neoformans IC50 (C. neoformans ATCC90113) | C. neoformans MFC (C. neoformans ATCC90113) | C. neoformans MIC (C. neoformans ATCC90113) | C. glabrata IC50 (C. glabrata ATCC90030) | C. glabrata MFC (C. glabrata ATCC90030) | C. glabrata MIC (C. glabrata ATCC90030) | C. krusei IC50 (C. krusei ATCC6258) | C. krusei MFC (C. krusei ATCC6258) | C. krusei MIC (C. krusei ATCC6258) | A. fumigatus IC50 (A. fumigatus ATCC 90906) | A. fumigatus MFC (A. fumigatus ATCC 90906) | A. fumigatus MIC (A. fumigatus ATCC 90906) | P. falciparum (D6) IC50 (P. falciparum (D6)) | C. albicans IC50 (C. albicans ATCC90028) | C. albicans MFC (C. albicans ATCC90028) | further results
CCCCCCOc1c(OC)cc(NC(C)CCCNC(=O)C2CCCN2)c2nc(C(C)(C)C)ccc12 (stereo not drawn) [compound 103, N-(4-(2-tert-Butyl-5-(hexyloxy)-6-methoxyquinolin-8-lamino)pentyl)pyrrolidine-2-carboxamide] | 2.7 mg/L | 2.64 mg/L (≈ 5.15 µM) | 20.00 mg/L (≈ 39 µM) | 5.00 mg/L (≈ 9.75 µM) | NC (NC, not cytotoxic up to 4760 ng/mL (4.76 μg/mL)) | 1.49 mg/L | 2.50 mg/L | 2.50 mg/L | 8.91 mg/L | 10.00 mg/L | 10.00 mg/L | 8.76 mg/L | 10.00 mg/L | 10.00 mg/L | NA (NA, no activity at the highest test concentration of 20 μg/mL) | NA (NA, no activity at the highest test concentration of 20 μg/mL) | NA (NA, no activity at the highest test concentration of 20 μg/mL) | 4 mg/L | 11.54 mg/L | 20.00 mg/L | C. albicans MIC (C. albicans ATCC90028): 20.00 mg/L; IC50 (concentration that affords 50% growth inhibition), SA (SA (ATCC29213)): 2.89 mg/L (≈ 5.64 µM); MBC (minimum bactericidal concentration), SA (SA (ATCC29213)): 10.00 mg/L (≈ 19.5 µM); MIC, SA (SA (ATCC29213)): 5.00 mg/L (≈ 9.75 µM); IC50 (concentration that affords 50% growth inhibition), M. intracellulare [2]: 5.94 mg/L (≈ 11.6 µM); MBC (minimum bactericidal concentration), M. intracellulare [2]: 10.00 mg/L (≈ 19.5 µM); MIC, M. intracellulare [2]: 10.00 mg/L (≈ 19.5 µM); L. donovani IC50 [3]: 4.0 mg/L; L. donovani IC90 [3]: 6.8 mg/L
CCCCCCCCOc1c(OC)cc(NC(C)CCCNC(=O)C(N)CCCN)c2nc(C(C)(C)C)ccc12 (stereo not drawn) [compound 118, 2,5-Diamino-N-(4-(2-tert-butyl-6-methoxy-5-(octyloxy)quinolin-8-lamino)pentyl)-pentanamide] | NA (NA, not active) | NA (NA, no activity at the highest test concentration of 20 μg/mL) | NA (NA, no activity at the highest test concentration of 20 μg/mL) | NA (NA, no activity at the highest test concentration of 20 μg/mL) | NC (NC, not cytotoxic up to 4760 ng/mL (4.76 μg/mL)) | 4.93 mg/L | >20 mg/L | >20 mg/L | 8.05 mg/L | >20 mg/L | >20 mg/L | 15.36 mg/L | >20 mg/L | >20 mg/L | NA (NA, no activity at the highest test concentration of 20 μg/mL) | NA (NA, no activity at the highest test concentration of 20 μg/mL) | NA (NA, no activity at the highest test concentration of 20 μg/mL) | NA (NA, not active) | 19.95 mg/L | >20 mg/L | C. albicans MIC (C. albicans ATCC90028): >20 mg/L; IC50 (concentration that affords 50% growth inhibition), SA (SA (ATCC29213)): NA (NA, no activity at the highest test concentration of 20 μg/mL); MBC (minimum bactericidal concentration), SA (SA (ATCC29213)): NA (NA, no activity at the highest test concentration of 20 μg/mL); MIC, SA (SA (ATCC29213)): NA (NA, no activity at the highest test concentration of 20 μg/mL); IC50 (concentration that affords 50% growth inhibition), M. intracellulare [2]: 7.71 mg/L (≈ 13.8 µM); MBC (minimum bactericidal concentration), M. intracellulare [2]: >20 mg/L; MIC, M. intracellulare [2]: >20 mg/L; L. donovani IC50 [3]: 26.61 mg/L; L. donovani IC90 [3]: 37.9 mg/L
CCCCCCCOc1c(OC)cc(NC(C)CCCNC(=O)C2CCCN2)c2nc(C(C)(C)C)ccc12 (stereo not drawn) [compound 113, N-(4-(2-tert-Butyl-5-(heptyloxy)-6-methoxyquinolin-8-lamino)pentyl)pyrrolidine-2-carboxamide] | 1.5 mg/L | 3.16 mg/L (≈ 6 µM) | 20.00 mg/L (≈ 38 µM) | 5.00 mg/L (≈ 9.49 µM) | NC (NC, not cytotoxic up to 4760 ng/mL (4.76 μg/mL)) | 2.93 mg/L | 5.00 mg/L | 5.00 mg/L | NA (NA, no activity at the highest test concentration of 20 μg/mL) | NA (NA, no activity at the highest test concentration of 20 μg/mL) | NA (NA, no activity at the highest test concentration of 20 μg/mL) | NA (NA, no activity at the highest test concentration of 20 μg/mL) | NA (NA, no activity at the highest test concentration of 20 μg/mL) | NA (NA, no activity at the highest test concentration of 20 μg/mL) | NA (NA, no activity at the highest test concentration of 20 μg/mL) | NA (NA, no activity at the highest test concentration of 20 μg/mL) | NA (NA, no activity at the highest test concentration of 20 μg/mL) | 2.4 mg/L | NA (NA, no activity at the highest test concentration of 20 μg/mL) | NA (NA, no activity at the highest test concentration of 20 μg/mL) | C. albicans MIC (C. albicans ATCC90028): NA (NA, no activity at the highest test concentration of 20 μg/mL); IC50 (concentration that affords 50% growth inhibition), SA (SA (ATCC29213)): 3.52 mg/L (≈ 6.68 µM); MBC (minimum bactericidal concentration), SA (SA (ATCC29213)): 10.00 mg/L (≈ 19 µM); MIC, SA (SA (ATCC29213)): 10.00 mg/L (≈ 19 µM); IC50 (concentration that affords 50% growth inhibition), M. intracellulare [2]: 16.67 mg/L (≈ 31.6 µM); MBC (minimum bactericidal concentration), M. intracellulare [2]: 20.00 mg/L (≈ 38 µM); MIC, M. intracellulare [2]: 20.00 mg/L (≈ 38 µM); L. donovani IC50 [3]: 3.8 mg/L; L. donovani IC90 [3]: 7 mg/L

Source: publication PMC6045484 (ACS Omega, 2018)
